Assays:
[1] = molecular target: Ribosomal protein S6 kinase alpha-1 (Homo sapiens) (UniProt Q15418); assay: Inhibition of MAPK Activated Protein Kinase-1a (unknown origin) at 10 uM relative to control
Rattus norvegicus [2] = assay: (§1) Insulin sensitizing activity in Sprague-Dawley rat hyperinsulinemic-euglycemic glucose clamp model assessed as glucose level during infusion of human insulin at 6000 ug/kg/min, iv for 2 mins followed by 300 ug/kg/min, iv for 28 mins measured during clamp 2 by colorimetry (reference value: 8.1 +/- 0.7 mM); format: functional; conditions: time 30 min, 0.5 h
How it was run: (§2)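 Anesthetized rats; hyperinsulinemic–euglycemic clamp with human insulin infused. A baseline clamp (Clamp1) was followed by a second clamp (Clamp2) with vehicle or drug i.v. The drug was given as a low dose (1000 μg kg−1 + 50 μg kg min−1) or a high dose (6000 μg kg−1 + 300 μg kg min−1). Steady-state glucose infusion rate for euglycemia was recorded, with plasma glucose, human insulin and total insulin; mean ± SEM, n = 4–5/group.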

[3] = Toxicity in Sprague-Dawley rat hyperinsulinemic-euglycemic glucose clamp model assessed as change in heart rate at 6000 ug/kg/min, iv for 2 mins followed by 300 ug/kg/min, iv for 28 mins; format: organism-based; conditions: in vivo, 0.5 h, time 30 min
How it was run: (§3)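 Anesthetized rats underwent two consecutive hyperinsulinemic–euglycemic clamps with human insulin infusion: a baseline Clamp1, then Clamp2 with vehicle or AZD6482 i.v. (n = 4–5/group). Blood pressure and heart rate were followed during control periods and after drug administration. Steady-state glucose infusion rate maintained euglycemia.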

[4] = molecular target: Mitogen-activated protein kinase 15 (Homo sapiens) (UniProt Q8TD08); assay: Inhibition of human MAPK15 at 10 uM relative to control
Rattus norvegicus [5] = assay: Insulin sensitizing activity in Sprague-Dawley rat hyperinsulinemic-euglycemic glucose clamp model assessed as basal total insulin level during infusion of human insulin at 6000 ug/kg/min, iv for 2 mins followed by 300 ug/kg/min, iv for 28 mins (reference value: 0.3 +/- 0.1 nM); format: functional; conditions: time 30 min, 0.5 h; how it was run: as §2
[6] = Toxicity in Sprague-Dawley rat hyperinsulinemic-euglycemic glucose clamp model assessed as change in heart rate at 1000 ug/kg/min, iv for 2 mins followed by 50 ug/kg/min, iv for 28 mins; format: organism-based; conditions: in vivo, 0.5 h, time 30 min; how it was run: as §3
[7] = Toxicity in Sprague-Dawley rat hyperinsulinemic-euglycemic glucose clamp model assessed as increase in blood pressure at 6000 ug/kg/min, iv for 2 mins followed by 300 ug/kg/min, iv for 28 mins; format: organism-based; conditions: in vivo, 0.5 h, time 30 min; how it was run: as §3
[8] = molecular target: Tyrosine-protein kinase ZAP-70 (Homo sapiens, UniProt P43403); assay: Inhibition of human ZAP70
[9] = molecular target: Serine-protein kinase ATM (Homo sapiens, UniProt Q13315); assay: Inhibition of ATM (unknown origin)
Rattus norvegicus [10] = assay: Insulin sensitizing activity in Sprague-Dawley rat hyperinsulinemic-euglycemic glucose clamp model assessed as total insulin level during infusion of human insulin at 1000 ug/kg/min, iv for 2 mins followed by 50 ug/kg/min, iv for 28 mins measured during clamp 2 (reference value: 2.2 +/- 0.1 nM); format: functional; conditions: time 30 min, 0.5 h; how it was run: as §2
[11] = molecular target: Serine/threonine-protein kinase PAK 1 (Homo sapiens, UniProt Q13153); assay: Inhibition of human PAK1
[12] = Inhibition of PI3Kbeta in Beagle dog whole blood assessed as reduction in ADP-induced thrombus formation at 1 uM relative to control; conditions: Canis lupus familiaris, condition thrombotic disease
[13] = molecular target: SRSF protein kinase 1 (Homo sapiens) (UniProt Q96SB4); assay: Inhibition of human SRPK1 at 10 uM relative to control
Rattus norvegicus [14] = assay: Insulin sensitizing activity in Sprague-Dawley rat hyperinsulinemic-euglycemic glucose clamp model assessed as basal glucose level during infusion of human insulin at 1000 ug/kg/min, iv for 2 mins followed by 50 ug/kg/min, iv for 28 mins by colorimetry (reference value: 8.1 +/- 0.7 mM); format: functional; conditions: time 30 min, 0.5 h; how it was run: as §2
[15] = Plasma concentration in Sprague-Dawley rat hyperinsulinemic-euglycemic glucose clamp model at […], iv for 2 mins followed by 300 ug/kg/min, iv for 28 mins; format: ADME, organism-based; conditions: time 30 min
How it was run: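 Plasma drug levels were sampled during the drug-infusion clamp period (Clamp2) in anesthetized rats under a human-insulin hyperinsulinemic–euglycemic clamp. I.v. regimens were 1000 μg kg−1 + 50 μg kg min−1 or 6000 μg kg−1 + 300 μg kg min−1; mean ± SEM, n = 4–5/group.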

[16] = molecular target: Serine/threonine-protein kinase PLK1 (Homo sapiens, UniProt P53350); assay: Inhibition of human PLK
Aurora kinase B = Aurora kinase B (Homo sapiens, UniProt Q96GD4); assay: Inhibition of human AurKB
[17] = molecular target: MAP kinase-interacting serine/threonine-protein kinase 1 (Homo sapiens) (UniProt Q9BUB5); assay: Inhibition of human MNK1 at 10 uM relative to control
[18] = molecular target: Lymphokine-activated killer T-cell-originated protein kinase (Homo sapiens) (UniProt Q96KB5); assay: Inhibition of human PBK at 10 uM relative to control
Rattus norvegicus [19] = assay: Insulin sensitizing activity in Sprague-Dawley rat hyperinsulinemic-euglycemic glucose clamp model assessed as total insulin level during infusion of human insulin at 6000 ug/kg/min, iv for 2 mins followed by 300 ug/kg/min, iv for 28 mins measured during clamp 1 (reference value: 2.2 +/- 0.1 nM); format: functional; conditions: time 30 min, 0.5 h; how it was run: as §2
[20] = molecular target: MAP kinase-interacting serine/threonine-protein kinase 2 (Homo sapiens) (UniProt Q9HBH9); assay: Inhibition of human MNK2 at 10 uM relative to control
Rattus norvegicus [21] = assay: Insulin sensitizing activity in Sprague-Dawley rat hyperinsulinemic-euglycemic glucose clamp model assessed as human insulin level during infusion of human insulin at 1000 ug/kg/min, iv for 2 mins followed by 50 ug/kg/min, iv for 28 mins measured during clamp 2 (reference value: 1.8 +/- 0.1 nM); format: functional; conditions: time 30 min, 0.5 h; how it was run: as §2
[22] = molecular target: Inhibitor of nuclear factor kappa-B kinase subunit beta (Homo sapiens) (UniProt O14920); assay: Inhibition of human IKKb at 10 uM relative to control
Rattus norvegicus [23] = assay: as §1, with “clamp 1” for “clamp 2”, “value: 8.4” for “value: 8.1”, “+/- 0.8” for “+/- 0.7”; format: functional; conditions: time 30 min, 0.5 h; how it was run: as §2
[24] = Toxicity in Sprague-Dawley rat assessed as change in heart rate at 30000 ug/kg, iv for 2 mins followed by 1500 ug/kg/min, iv for 28 mins; format: organism-based; conditions: in vivo, 30 mg/kg, 0.5 h, time 30 min
How it was run: (§4)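 Overnight-fasted anesthetized rats got three consecutive escalating i.v. doses over 30 min each (n = 4/group). Heart rate and blood pressure were followed alongside end-of-interval blood samples for plasma drug exposure, glucose and insulin (relative HOMA index experiments).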

[25] = molecular target: Fibroblast growth factor receptor 1 (Homo sapiens, UniProt P11362); assay: Inhibition of human FGFR1
[26] = molecular target: Serine/threonine-protein kinase pim-1 (Homo sapiens) (UniProt P11309); assay: Inhibition of human PIM1 at 10 uM relative to control
[27] = Toxicity in Sprague-Dawley rat assessed as change in heart rate at 6000 ug/kg, iv for 2 mins followed by 300 ug/kg/min, iv for 28 mins; format: organism-based; conditions: in vivo, 6 mg/kg, 0.5 h, time 30 min; how it was run: as §4
[28] = molecular target: MAP kinase-activated protein kinase 5 (Homo sapiens) (UniProt Q8IW41); assay: Inhibition of human MAPKAPK5 at 10 uM relative to control

Mitogen-activated protein kinase 15 (Homo sapiens), sequence (Q8TD08 whole entry, the tested form may be a part): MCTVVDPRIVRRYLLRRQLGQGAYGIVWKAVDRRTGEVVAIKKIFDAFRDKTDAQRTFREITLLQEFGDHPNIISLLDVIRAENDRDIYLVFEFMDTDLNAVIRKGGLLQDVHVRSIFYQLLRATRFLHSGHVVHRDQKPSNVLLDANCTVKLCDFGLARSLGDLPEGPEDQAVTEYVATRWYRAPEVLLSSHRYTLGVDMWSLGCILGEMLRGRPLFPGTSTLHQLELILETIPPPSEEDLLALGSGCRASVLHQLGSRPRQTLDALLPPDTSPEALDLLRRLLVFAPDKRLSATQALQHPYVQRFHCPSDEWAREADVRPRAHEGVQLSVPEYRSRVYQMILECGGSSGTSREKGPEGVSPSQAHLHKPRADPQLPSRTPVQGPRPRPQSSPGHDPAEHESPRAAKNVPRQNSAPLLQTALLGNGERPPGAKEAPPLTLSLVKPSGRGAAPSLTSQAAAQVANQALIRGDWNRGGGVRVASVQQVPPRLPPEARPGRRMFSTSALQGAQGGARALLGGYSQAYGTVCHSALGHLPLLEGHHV
Aurora kinase B, sequence (Q96GD4 whole entry): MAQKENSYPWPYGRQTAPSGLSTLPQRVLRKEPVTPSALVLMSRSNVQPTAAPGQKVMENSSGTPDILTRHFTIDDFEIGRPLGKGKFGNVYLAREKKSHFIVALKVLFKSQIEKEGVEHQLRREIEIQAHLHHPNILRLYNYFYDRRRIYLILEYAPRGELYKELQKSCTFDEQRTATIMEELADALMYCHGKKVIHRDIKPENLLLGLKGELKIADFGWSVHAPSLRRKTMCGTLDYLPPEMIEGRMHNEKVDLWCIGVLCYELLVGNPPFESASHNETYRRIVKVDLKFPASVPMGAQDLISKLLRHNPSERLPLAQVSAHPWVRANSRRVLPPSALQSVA
Serine/threonine-protein kinase PAK 1, sequence (Q13153 whole entry): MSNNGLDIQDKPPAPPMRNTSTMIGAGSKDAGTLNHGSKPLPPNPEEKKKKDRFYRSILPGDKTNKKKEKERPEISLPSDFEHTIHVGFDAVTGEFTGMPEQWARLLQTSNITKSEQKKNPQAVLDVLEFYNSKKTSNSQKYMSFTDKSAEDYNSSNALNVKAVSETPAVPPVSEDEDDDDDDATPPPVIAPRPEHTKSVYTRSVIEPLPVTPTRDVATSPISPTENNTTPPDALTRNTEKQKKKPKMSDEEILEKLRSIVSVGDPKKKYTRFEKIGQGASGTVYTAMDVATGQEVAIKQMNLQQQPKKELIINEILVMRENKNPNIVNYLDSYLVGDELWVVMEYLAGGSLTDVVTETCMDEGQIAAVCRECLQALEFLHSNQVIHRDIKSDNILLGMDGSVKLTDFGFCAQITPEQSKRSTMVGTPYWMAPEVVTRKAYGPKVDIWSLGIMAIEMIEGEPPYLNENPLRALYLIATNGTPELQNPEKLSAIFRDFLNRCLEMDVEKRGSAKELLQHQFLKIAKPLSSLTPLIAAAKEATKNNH
Ribosomal protein S6 kinase alpha-1 (Homo sapiens), sequence (Q15418 whole entry, the tested form may be a part): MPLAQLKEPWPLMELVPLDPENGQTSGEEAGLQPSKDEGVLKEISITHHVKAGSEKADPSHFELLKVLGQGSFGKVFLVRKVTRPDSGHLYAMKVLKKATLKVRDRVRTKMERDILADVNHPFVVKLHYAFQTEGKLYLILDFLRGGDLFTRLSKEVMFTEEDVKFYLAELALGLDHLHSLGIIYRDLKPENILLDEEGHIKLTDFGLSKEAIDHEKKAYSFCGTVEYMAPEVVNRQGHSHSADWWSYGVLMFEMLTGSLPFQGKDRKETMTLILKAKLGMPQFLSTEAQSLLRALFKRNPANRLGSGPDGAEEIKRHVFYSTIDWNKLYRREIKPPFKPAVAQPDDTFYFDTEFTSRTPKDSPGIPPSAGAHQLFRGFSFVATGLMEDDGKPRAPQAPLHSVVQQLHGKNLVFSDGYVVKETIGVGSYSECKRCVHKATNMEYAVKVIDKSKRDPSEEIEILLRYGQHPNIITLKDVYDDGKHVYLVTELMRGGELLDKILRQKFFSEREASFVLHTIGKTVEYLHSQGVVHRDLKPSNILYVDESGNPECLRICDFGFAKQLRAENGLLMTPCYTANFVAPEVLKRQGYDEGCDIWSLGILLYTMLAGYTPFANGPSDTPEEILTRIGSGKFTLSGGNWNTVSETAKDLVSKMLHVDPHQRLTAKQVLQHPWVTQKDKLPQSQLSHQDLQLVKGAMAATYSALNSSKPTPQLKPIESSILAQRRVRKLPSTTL
Serine/threonine-protein kinase pim-1 (Homo sapiens), sequence (P11309 whole entry, looked up): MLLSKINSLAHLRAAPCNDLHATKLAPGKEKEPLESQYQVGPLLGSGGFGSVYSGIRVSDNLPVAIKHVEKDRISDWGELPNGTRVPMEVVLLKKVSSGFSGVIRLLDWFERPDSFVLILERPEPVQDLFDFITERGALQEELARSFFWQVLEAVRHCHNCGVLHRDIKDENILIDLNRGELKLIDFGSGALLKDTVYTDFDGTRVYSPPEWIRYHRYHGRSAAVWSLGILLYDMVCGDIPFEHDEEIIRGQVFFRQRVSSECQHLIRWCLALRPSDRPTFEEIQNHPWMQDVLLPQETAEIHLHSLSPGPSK
Tyrosine-protein kinase ZAP-70, sequence (P43403 whole entry): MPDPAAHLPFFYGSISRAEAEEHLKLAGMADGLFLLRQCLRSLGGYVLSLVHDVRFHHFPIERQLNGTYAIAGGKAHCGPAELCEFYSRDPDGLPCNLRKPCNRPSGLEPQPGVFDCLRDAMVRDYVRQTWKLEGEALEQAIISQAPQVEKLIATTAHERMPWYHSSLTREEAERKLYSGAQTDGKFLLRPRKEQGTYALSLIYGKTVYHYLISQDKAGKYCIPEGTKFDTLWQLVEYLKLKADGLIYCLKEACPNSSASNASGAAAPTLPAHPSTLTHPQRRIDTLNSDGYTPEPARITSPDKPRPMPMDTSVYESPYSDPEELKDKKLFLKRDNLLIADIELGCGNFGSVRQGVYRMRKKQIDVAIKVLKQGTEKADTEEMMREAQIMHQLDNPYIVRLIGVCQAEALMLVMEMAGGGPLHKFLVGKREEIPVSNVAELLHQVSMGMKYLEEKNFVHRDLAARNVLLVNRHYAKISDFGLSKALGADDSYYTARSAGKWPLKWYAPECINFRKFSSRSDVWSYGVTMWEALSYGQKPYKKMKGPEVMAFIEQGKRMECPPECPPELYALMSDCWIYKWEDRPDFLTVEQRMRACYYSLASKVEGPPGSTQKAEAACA
Fibroblast growth factor receptor 1, sequence (P11362 whole entry): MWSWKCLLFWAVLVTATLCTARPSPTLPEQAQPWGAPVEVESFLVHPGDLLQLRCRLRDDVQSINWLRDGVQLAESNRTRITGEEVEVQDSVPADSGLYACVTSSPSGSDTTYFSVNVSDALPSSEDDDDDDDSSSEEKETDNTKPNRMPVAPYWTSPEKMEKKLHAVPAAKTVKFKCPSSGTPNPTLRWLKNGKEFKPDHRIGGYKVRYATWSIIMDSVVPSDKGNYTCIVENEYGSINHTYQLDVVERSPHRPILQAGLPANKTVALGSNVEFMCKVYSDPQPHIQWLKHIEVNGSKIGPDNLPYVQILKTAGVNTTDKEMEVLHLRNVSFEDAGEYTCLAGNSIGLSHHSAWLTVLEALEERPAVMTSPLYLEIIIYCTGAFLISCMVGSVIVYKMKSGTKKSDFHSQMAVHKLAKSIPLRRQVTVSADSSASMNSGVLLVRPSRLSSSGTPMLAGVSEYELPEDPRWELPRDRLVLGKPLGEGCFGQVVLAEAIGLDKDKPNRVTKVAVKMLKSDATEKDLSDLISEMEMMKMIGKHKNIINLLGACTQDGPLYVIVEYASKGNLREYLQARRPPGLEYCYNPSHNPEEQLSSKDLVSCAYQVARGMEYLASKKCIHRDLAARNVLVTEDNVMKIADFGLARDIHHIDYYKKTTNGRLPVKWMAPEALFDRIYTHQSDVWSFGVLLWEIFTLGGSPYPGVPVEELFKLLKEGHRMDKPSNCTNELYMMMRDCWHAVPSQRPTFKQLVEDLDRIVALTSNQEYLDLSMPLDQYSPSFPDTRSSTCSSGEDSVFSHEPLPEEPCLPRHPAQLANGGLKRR
SRSF protein kinase 1 (Homo sapiens), sequence (Q96SB4 whole entry, the tested form may be a part): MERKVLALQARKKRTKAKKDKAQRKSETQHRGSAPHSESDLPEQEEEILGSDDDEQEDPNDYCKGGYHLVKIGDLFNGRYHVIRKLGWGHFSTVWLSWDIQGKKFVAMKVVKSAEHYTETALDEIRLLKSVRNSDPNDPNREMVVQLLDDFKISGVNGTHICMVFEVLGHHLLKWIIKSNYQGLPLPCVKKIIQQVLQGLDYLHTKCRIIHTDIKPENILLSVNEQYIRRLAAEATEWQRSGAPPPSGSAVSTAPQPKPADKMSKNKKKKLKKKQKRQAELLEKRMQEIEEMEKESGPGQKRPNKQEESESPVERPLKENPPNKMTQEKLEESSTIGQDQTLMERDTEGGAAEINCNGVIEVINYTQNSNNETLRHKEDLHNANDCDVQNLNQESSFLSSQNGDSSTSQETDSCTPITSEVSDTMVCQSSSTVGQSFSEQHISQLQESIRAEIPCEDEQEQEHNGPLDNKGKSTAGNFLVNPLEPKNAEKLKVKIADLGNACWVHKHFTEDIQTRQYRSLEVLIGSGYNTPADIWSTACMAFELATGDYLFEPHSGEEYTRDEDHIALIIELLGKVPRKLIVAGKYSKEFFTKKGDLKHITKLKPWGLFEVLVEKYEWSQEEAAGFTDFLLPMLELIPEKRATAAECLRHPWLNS
Lymphokine-activated killer T-cell-originated protein kinase (Homo sapiens), sequence (Q96KB5 whole entry, the tested form may be a part): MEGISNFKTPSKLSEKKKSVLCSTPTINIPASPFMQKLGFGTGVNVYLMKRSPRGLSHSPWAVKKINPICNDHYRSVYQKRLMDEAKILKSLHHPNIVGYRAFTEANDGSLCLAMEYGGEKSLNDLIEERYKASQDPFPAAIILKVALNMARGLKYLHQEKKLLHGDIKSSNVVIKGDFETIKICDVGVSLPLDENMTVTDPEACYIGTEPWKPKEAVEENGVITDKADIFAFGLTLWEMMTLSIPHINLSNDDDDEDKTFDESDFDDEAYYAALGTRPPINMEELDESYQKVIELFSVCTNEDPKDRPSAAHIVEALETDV

inhibition [1]: 1.6%
IC50 [8]: > 999 µM
IC50 [9]: > 30 µM
IC50 [11]: > 336 µM
inhibition [13]: -9.4%
concentration at 0.5 h [15]: 26.8 µM
IC50 [16]: 84 µM
IC50 (Aurora kinase B): 28 µM
inhibition [17]: -9.8%
inhibition [20]: 6.2%
inhibition [22]: -8.9%
IC50 [25]: > 699 µM
inhibition [26]: 24%
inhibition [28]: 9.9%
SMILES: Cc1cc([C@@H](C)Nc2ccccc2C(=O)O)c2nc(N3CCOCC3)cc(=O)n2c1 [AZD-6482]
Activity (Rattus norvegicus [2]): 7.8 mM
Activity [3]: Non-Toxic
inhibition [4]: 14%
Activity (Rattus norvegicus [5]): 0.4 nM
Activity [6]: Non-Toxic
Activity [7]: 15 mmHg
Activity (Rattus norvegicus [10]): 2.2 nM
inhibition at 1 µM [12]: > 80%
Activity (Rattus norvegicus [14]): 7.6 mM
inhibition [18]: 6.9%
Activity (Rattus norvegicus [19]): 2.3 nM
Activity (Rattus norvegicus [21]): 1.8 nM
Activity (Rattus norvegicus [23]): 7.6 mM
Activity [24]: Non-Toxic
Activity [27]: Non-Toxic
